Experimental data reported in paper PMC3074116 (Translational stroke research, 2011).
pEC50, pIC50: −log10 of the molar value.

Columns and labels:
[1] = system: H4IIE cells; test: Lipid peroxidation measured as 8-isoprostane; format: cell-based, rat; settings: 1–300 μM
[2] = system: H4IIE cells; test: CTox ranking; format: cell-based, rat; settings: generated from TC50 values by proprietary algorithm
[3] = system: H4IIE cells; test: Intracellular glutathione; format: cell-based, rat; settings: for effect on intracellular GSH content: 1–300 μM; for GSH content TC50: 24-h exposure
[4] = system: H4IIE cells; settings: 24-h exposure, GST leakage, n=3 replicates
[5] = system: H4IIE cells; settings: for Cell number (cell mass) TC50: 24-h exposure, n=7 replicates
[6] = system: rabbit embolic stroke model; settings: cited from earlier work
[7] = system: P-glycoprotein (PgP); test: P-glycoprotein binding using the MTT assay with and without cyclosporin A; settings: 50 μM, 24-h exposure, n=7; for % Control (compound+CSA): with CSA; for % Control (compound): without CSA
[8] = Solubility in culture medium; format: physicochemical; settings: for soluble up to and including: culture medium with 10% bovine serum and 10% calf serum, 37°C
[9] = Metabolic stability in rat microsomes; format: in vitro ADME; settings: 1 μM; for metabolic stability (in words): male Sprague–Dawley rat microsomal preparation; for percent of parent remaining: HPLC/MS
Method in brief: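 Incubated at 1 μM for 30 min at 37°C with pooled liver microsomes from non-induced male Sprague–Dawley rats. Parent loss measured by HPLC-MS on a C18 column at 50°C (water/0.1% formic acid; acetonitrile/0.07% formic acid). Triplicate percent parent remaining; ranked low (100–65%), moderate (65–45%) or high (<45%) metabolism.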

[10] = system: HT22 cells; settings: cited from earlier work
[11] = system: Cytochrome P450 1A1/2
[12] = system: rat cognition assay; settings: 10 mg/kg by gavage; cited from earlier work
[13] = system: H4IIE cells; settings: 24-h exposure, n=7 replicates
[14] = system: HT22 cells; settings: read-out: EC50 neuroprotection, glutamate (5 mM); cited from earlier work
[15] = 100 mg/kg single bolus injection

Compound: CC(C)(C)[N+]([O-])=Cc1ccc(S(=O)(=O)[O-])cc1S(=O)(=O)[O-].[Na+].[Na+] [NXY-059, Disodium 4-[[(1,1,-dimethylethyl)imino]methyl]benzene-1,3-disulfonate N-oxide]
- effect on 8-isoprostane (lipid peroxidation) [1]: no effect
- CTox value (sustained concentration expected to produce toxicity in a rat 14-day repeat dose study) [2]: > 300 µM
- effect on intracellular GSH content [3]: no effect
- GSH content TC50 [3]: > 300 µM
- MemTox TC50 [4]: >300 µM
- Cell number (cell mass) TC50 [5]: >300 µM
- maximum therapeutic window ([6]; time following embolization): 1 h
- % Control (compound+CSA) [7]: 93.6%
- % Control (compound) [7]: 100.0%
- soluble up to and including [8]: ≥ 300 µM
- metabolic stability (in words) [9]: very stable metabolically
- percent of parent remaining ([9]; rat microsomes, 30 min at 37°C): 93%

Compound: COc1cc(C=Cc2cc(/C=C/c3ccc(O)c(OC)c3)nn2-c2ccccc2)ccc1O [CNB-001]
- effect on GSH levels in HT22 cells [10]: no effect
- effect on 8-isoprostane (lipid peroxidation) [1]: did not have any effect
- CTox value (sustained concentration expected to produce toxicity in a rat 14-day repeat dose study) [2]: 42 µM
- GSH content TC50 [3]: 76 µM
- concentration with apparent inhibition of EROD activity ([11]; Fig. 2): above 10 μM
- pIC50 ([11]; read-out: EROD activity inhibition IC50, H4IIE cells): ~4.60
- object recognition index [12]: significantly increased
- MemTox TC50 [4]: 193 µM
- MTT TC50 [13]: 131 µM
- Cell number (cell mass) TC50 [5]: 88 µM
- pEC50 [14]: 6.15
- acute toxicity [6, 15]: without any signs of acute toxicity
- behavior [6, 15]: significant behavioral improvement
- % Control (compound+CSA) [7]: 79.0%
- % Control (compound) [7]: 79.9%
- soluble up to and including [8]: ≥ 100 µM
- solubility at 300 μM ([8]; culture medium, 300 μM): not completely soluble
- metabolic stability (in words) [9]: metabolically unstable
- metabolism ranking ([9]; rat microsomes, 30 min at 37°C): high (<45% as high)
- percent of parent remaining ([9]; rat microsomes, 30 min at 37°C): 42%

Compound: CC1=NN(c2ccccc2)C(=O)C1 [Radicut, 3-Methyl-1-phenyl-2-pyrazolin-5-one]
- effect on 8-isoprostane (lipid peroxidation) [1]: no effect
- CTox value (sustained concentration expected to produce toxicity in a rat 14-day repeat dose study) [2]: > 300 µM
- effect on intracellular GSH content [3]: no effect
- GSH content TC50 [3]: > 300 µM
- MemTox TC50 [4]: >300 µM
- Cell number (cell mass) TC50 [5]: >300 µM
- decrease in cell proliferation ([5]; 300-μM exposure): 30%
- time of administration following embolization at which still active [6]: 3 h
- % Control (compound+CSA) [7]: 94.8%
- % Control (compound) [7]: 95.9%
- solubility [8]: ≥ 300 µM
- metabolic stability (in words) [9]: metabolically unstable
- percent of parent remaining ([9]; rat microsomes, 30 min at 37°C): 28%
